This is an account of results in ChEMBL document CHEMBL4513216, “Probing the Open Global Health Chemical Diversity Library for Multistage-Active Starting Points for Next-Generation Antimalarials” (ACS Infect Dis, 2020).

The structures appear in SMILES notation.

The data set is described as follows: Toxicity liver stage against HepG2, at 10uM. It is filed as cell-based. Details: test concentration 10 uM, cell line HepG2-A16-CD81EGFP. The following applies: human, HepG2-A16-CD81EGFP cells; read-out: INHIBITION
In outline:
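Uninfected HepG2-A16-CD81EGFP cells, 3 × 10^3 per well, 1536-well, plated on prespotted compound at 10 μM final, parasite-free screening media added to match infected plates; puromycin 10 μM positive, DMSO 0.5% negative; run in parallel with 48 h PbLuc assay at 37 °C, 5% CO2; viability by CellTiter-Glo luminescence, normalized to controls.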
`CCS(=O)(=O)N1C[C@H]2CN(Cc3cccnc3)C(=O)[C@H]2C1`: the cytotoxicity at 10 µM is -17.8%.
As to `Cc1cc(C(=O)N2CCN(Cc3ccsc3)CC2)c(C)n1C1CC1`, the cytotoxicity at 10 µM is -1.94%.
Take `COCCn1ccc(NC(=O)Nc2ccncc2)n1`: the cytotoxicity at 10 µM was 4.49%.
For `Cc1cccc(S(=O)(=O)N2C[C@@H]3C[C@H](C(=O)NCC4CC4)[C@H](C2)O3)c1`, the cytotoxicity at 10 µM was -2.35%.
`CC(C)(C)c1nc(CN(Cc2cccnc2)C2CN3CCC2CC3)no1` (stereo not given): the cytotoxicity at 10 µM is -4.09%.
Take `CC(C)c1sc(Cl)nc1C(=O)N1CCN(c2ccccc2)CC1`: the cytotoxicity at 10 µM was -87.6%.
Regarding `CCSCc1ccnc(NC(=O)C2CCCO2)c1` (stereo not given), the cytotoxicity at 10 µM is 5.39%.
Consider `CCOC1CCN(C(=O)NCc2cccc(-n3cccn3)c2)CC1`, for which the cytotoxicity at 10 µM was found to be 0.944%.
The result for `COc1ccc(C(C)Nc2nc3c(C)nn(C)c3c(=O)n2C)cc1` (stereo not given) reads 1.89%; that for `CCc1nnsc1C(=O)N1CCN(CC(O)CC)CC1` (stereo not given), -6.06%; that for `Cc1nnsc1CN(C)C(=O)c1ccc(CSc2nnc[nH]2)o1`, -3.33%.
Consider `O=C1CCC(=O)c2oc3ccccc3c2N1`, for which the cytotoxicity at 10 µM was found to be 4.34%.
`Cc1ccc(CN2CC[C@@H]3[C@@H]2CCN3C(=O)Cc2cccs2)o1`: the cytotoxicity at 10 µM is -119%.
As to `C[C@@]1(O)CCN(C2CCOCC2)C[C@H]1n1ccc(=O)[nH]c1=O`, the cytotoxicity at 10 µM came out at 4%.
The result for `CC(C)n1cnnc1CN(C)C(=O)Cn1ccc2ccccc2c1=O` reads 3.1%; that for `Cn1cccc1C(=O)N1C[C@H]2CN(Cc3cccnc3)C[C@H]2C1`, 3.94%.
Under `CCN(CC)c1ccc(CNC(=O)c2cccc(C)n2)cn1` stands 9.47%; under `CC(=O)N1CCC2(CC1)CN(C(=O)c1cccc3[nH]ccc13)C2`, -121%.
On to `CN(C)c1cncc(-c2ccnc3c2ccn3C)n1`, for which the cytotoxicity at 10 µM amounted to 5.51%.
As for `CCC[C@H]1CN(C2CCOCC2)C[C@@H]1NC(=O)CCCn1ccnc1`, the cytotoxicity at 10 µM was determined as 8.06%.
Take `Cc1noc(C)c1CN1CC2(CCN(C(=O)c3c[nH]cn3)C2)CC1=O` (stereo not given): the cytotoxicity at 10 µM was -5.23%.
Consider `Cc1nc2c(c(N3CCC(CCn4cccn4)CC3)n1)CCNCC2`, for which the cytotoxicity at 10 µM amounted to 4.3%.
Under `CCc1nc(CN2CCN(C(=O)c3cncnc3CC)CC2)cs1` stands -11.4%; under `Cc1nn(C)c(C)c1C(C)NCc1ccsc1` (stereo not given), 5.42%.
Take `CN(Cc1nc(N2CCCC2)ncc1-c1ccncc1)C(=O)C(C)(C)C`: the cytotoxicity at 10 µM amounted to 6.58%.
For `COc1ccc(CCCC(=O)N2C[C@H](C3CC3)[C@@H](N(C)C)C2)cc1`, the cytotoxicity at 10 µM worked out at 0.624%.
Under `Cc1sc(C(=O)NC(C)C)cc1S(=O)(=O)N(C)C` stands -7.84%; under `COCC(=O)NC(C)Cc1cccc(OC)c1` (stereo not given), -10.6%.
Regarding `CCC1(CNCc2ncc[nH]2)CCCC1`, the cytotoxicity at 10 µM is -3.09%.
As to `CC(O)CN1CCc2onc(-c3ccccc3F)c2C1` (stereo not given), the cytotoxicity at 10 µM worked out at 0.963%.
The result for `CO[C@H]1CN(c2ccccc2)S(=O)(=O)[C@@]12CCN(Cc1ccccc1)C2` reads -4.86%.
For `Cn1nc(CN2CCCC2)c2c1CN(CC1CC1)CC2`, the cytotoxicity at 10 µM is -3.27%.
For the molecule `CC(C)(O)CCc1cccc(C(=O)NCC2CN(S(C)(=O)=O)CCO2)c1` (stereo not given), the cytotoxicity at 10 µM is 2.29%.
Consider `O=C(CCC1CCCO1)NCc1ccccc1Cn1cncn1` (stereo not given), for which the cytotoxicity at 10 µM is -4.05%.
With `COc1ccccc1C(C)N1CCN(S(=O)(=O)N(C)C)CC1` (stereo not given), the cytotoxicity at 10 µM was -8.8%.
With `Cc1noc(C)c1CN1CCO[C@H]2CN(Cc3cncn3C)C[C@H]21`, the cytotoxicity at 10 µM was -1.62%.
For `O=C1CCCN1c1cccc(N2CCC(NCCc3cscn3)CC2)c1`, the cytotoxicity at 10 µM was -26%.
Consider `CC(C)NC(=O)CN(C)C(=O)c1c(Cl)c2ccccc2n1C`, for which the cytotoxicity at 10 µM was determined as 5.26%.
`c1cncc(CN2CCCC(c3nnc(-c4cnccn4)o3)C2)c1` (stereo not given): the cytotoxicity at 10 µM is -7.36%.
Take `O=C(c1c[nH]c(=O)[nH]c1=O)N1CCCC(c2nccn2CC2CCC2)C1` (stereo not given): the cytotoxicity at 10 µM is -3.67%.
Take `CC(C)NC(=O)N1CCOC2(CCCN(c3cccc(C#N)c3)C2)C1` (stereo not given): the cytotoxicity at 10 µM was found to be 11.8%.
Turning to `O=C(N1CCOCC1)N1C2CCC(O)(CC2)C1CN1CCOCC1` (stereo not given), the cytotoxicity at 10 µM was -1.94%.
On to `O=C(NCc1cc2n(n1)CCCNC2)C1(c2ccc(Cl)cc2)CCC1`, for which the cytotoxicity at 10 µM was -9.72%.
With `COc1cccc(CC(=O)N2CCc3ncnc(NC(C)C)c3CC2)c1`, the cytotoxicity at 10 µM was determined as 6.56%.
On to `CN(c1ccccc1)S(=O)(=O)c1cc2c(c(C(=O)O)c1)OCCO2`, for which the cytotoxicity at 10 µM was -9.47%.
The result for `CN1CCN(c2ccccc2CNC(=O)Cc2cccc(F)c2)CC1` reads -6.29%; that for `CC(C)c1nn(C)c(N(C)C)c1CNCc1cccnc1`, -4.6%; that for `O=C1CC(c2cccnc2)c2c(c(C(=O)O)cn2-c2ccccc2)N1` (stereo not given), 9.92%.
On to `COCC(=O)N1C[C@H]2CN(Cc3cccc(F)c3)C(=O)[C@H]2C1`, for which the cytotoxicity at 10 µM is -83.5%.
Regarding `CCOCCC(=O)N1CCCN(Cc2csc(CC)n2)CC1`, the cytotoxicity at 10 µM is 3.9%.
In the case of `CCn1cnnc1CNC(=O)N1CCN(c2nc(C)c(C)s2)CC1`, the cytotoxicity at 10 µM is -9.62%.
Consider `CCS(=O)(=O)CC(=O)NC1CCc2nccn2C1` (stereo not given), for which the cytotoxicity at 10 µM was 17.1%.
The result for `Cc1cccc(CN2CCN3C(=O)NC[C@H]3C2)n1` reads -3.3%; that for `CN1CCN(CCCN(C)S(=O)(=O)C2CCCCC2)CC1`, -9.46%.
The result for `COCCN1CCCC(O)(CN2CCN(c3cnccn3)CC2)C1=O` (stereo not given) reads 4.04%.
Turning to `COc1ccc(N2CCCC3(C2)CN(c2ncccn2)CCO3)cc1` (stereo not given), the cytotoxicity at 10 µM was 15.3%.
The result for `CC(C)(C)c1ncc2c(n1)CN(C(=O)C(C)(C)n1cccc1)C2` reads -120%; that for `CC(C)C1CN(S(=O)(=O)C2CC2)CCCN1Cc1ccc(F)cc1` (stereo not given), 7.01%; that for `CC(Cn1cccn1)NC(=O)CCc1nc(C(C)(C)C)no1` (stereo not given), 14.5%.
The result for `CCCOc1cccc(NS(=O)(=O)c2cc(C(=O)O)cs2)c1` reads 1.09%; that for `CCN1CCCC1CN(Cc1cc[nH]n1)CC1CCN(CCOC)CC1` (stereo not given), -5.14%.
As to `CCn1cnnc1CN(C)Cc1nc(-c2cc(OC)ccc2F)oc1C`, the cytotoxicity at 10 µM is -1.32%.
`N#Cc1cccnc1N1CCCC(CO)(Cc2ccccc2F)C1` (stereo not given): the cytotoxicity at 10 µM was 4.01%.
On to `CCc1ccc(C(=O)O)cc1S(=O)(=O)Nc1ccc2c(c1)OCCO2`, for which the cytotoxicity at 10 µM was -4.07%.
Under `CCC(=O)N1CCC[C@]2(C(=O)N(C)C)CN(c3ccccn3)C[C@@H]2C1` stands 11.5%; under `Cc1cnn(C2CCCN(C(=O)c3ccc(-n4cccn4)nc3)C2)c1` (stereo not given), -6.12%; under `O=C(Cc1ccsc1)N1CCN(CCOc2ccccc2)CC1`, -4.6%.
For `COCCCN(Cc1cnc(-c2cccs2)nc1)C1CCN(C)CC1`, the cytotoxicity at 10 µM was -3.85%.
Under `CC(C)Cn1cc(NC(=O)c2cccc(N(C)C)c2)cn1` stands 11.8%.
Regarding `Cc1cc(NC(=O)NCC(C)N2CCOCC2)n(C)n1` (stereo not given), the cytotoxicity at 10 µM is -18.3%.
For the molecule `CCOC(=O)N1CCC(C(=O)c2cc(F)ccc2F)CC1`, the cytotoxicity at 10 µM was -8.11%.
The result for `COCCN1CCCN(C(=O)c2scnc2C)CC1` reads 5.27%; that for `O=C(O)[C@H]1C[C@@H](C(=O)NCc2ccncc2)CN(Cc2ccccc2)C1`, -138%; that for `CC(C)S(=O)(=O)NCC1CCCN(C(=O)c2cccnc2)C1` (stereo not given), -7.16%.
`CCc1noc(CN(CC)Cc2cc3ccc(C)cc3[nH]c2=O)n1`: the cytotoxicity at 10 µM was 0.417%.
For the molecule `CN(C)C(=O)[C@H]1C[C@H]2[C@H](CCN2Cc2ccc3c(c2)OCO3)O1`, the cytotoxicity at 10 µM amounted to 2.36%.
On to `O=C(Cc1cccnc1)N1C[C@H]2CC[C@@H](C1)N(Cc1ccccc1)C2=O`, for which the cytotoxicity at 10 µM was found to be 7.93%.
Turning to `CN(Cc1ccccc1F)C(=O)c1cc(Cl)c[nH]1`, the cytotoxicity at 10 µM was -5.45%.
Regarding `CN(C)CCN1CC[C@@H]2O[C@@H](COCC(=O)N3CCCC3)CC[C@@H]21`, the cytotoxicity at 10 µM is -1.78%.
As for `Cc1nn(C)cc1-c1cc(C(F)F)nc2sc(C(N)=O)c(N)c12`, the cytotoxicity at 10 µM is 2.6%.
Take `CC1N(C)C(=O)COC12CCN(Cc1nccs1)CC2` (stereo not given): the cytotoxicity at 10 µM is -124%.
For the molecule `CC(C)c1ccc(/C=C/CC(=O)NC2CCN(C(N)=O)C2)cc1` (stereo not given), the cytotoxicity at 10 µM stood at 0.838%.
Under `COc1cccc(CC2CN(C3CC(C)(C)NC(C)(C)C3)CCO2)c1` (stereo not given) stands -91.7%; under `O=C(c1csc(C2CC2)n1)N1CCCC1Cn1cccn1` (stereo not given), -5.53%.
The result for `c1ccc2c(c1)C(NC1CCCC1)CC21CCNCC1` (stereo not given) reads -120%.
Turning to `CN(CCNC(=O)N1CCN(Cc2ccon2)CC1)C1CCCC1`, the cytotoxicity at 10 µM was found to be 15.6%.
Under `CCN(CC)CC(=O)N1CCCCC1c1nc(C)cs1` (stereo not given) stands -5.78%; under `CC1N(c2cnn(C)c2)C(=O)COC12CCN(c1ncccn1)CC2` (stereo not given), 0.952%; under `Cc1nc2cc(=O)[nH]n2c(C)c1CNC(=O)C(C)(C)c1ccccc1`, 1.1%.
Regarding `CC(C)n1ccnc1CN1CCCN(C(=O)CN(C)C2CC2)CC1`, the cytotoxicity at 10 µM is -3.96%.
In the case of `NC(=O)[C@H]1CCCN(c2nccc(-c3c[nH]nc3-c3cccnc3)n2)C1`, the cytotoxicity at 10 µM is -5.89%.
Turning to `CCn1ncc2c1C(COCC1CC1)CN(c1ccncn1)C2` (stereo not given), the cytotoxicity at 10 µM came to 2.74%.
As to `CN1Cc2c(C(=O)NC3CCCCC3)ncn2-c2ccccc2S1(=O)=O`, the cytotoxicity at 10 µM was -153%.
Regarding `O=C(c1ncccn1)N1C[C@H]2CCC[C@@]2(COCc2ccncc2)C1`, the cytotoxicity at 10 µM was -3.08%.
On to `C[C@H](NC(=O)C1CCCC1)c1nc2cc(-c3ccc(F)cc3)ncn2n1`, for which the cytotoxicity at 10 µM was -10.9%.
